# HEK293 NFkB inh – inhibitors of the PMA/ionomycin-induced NF-kB reporter in HEK293 cells. HEK-293 NF-kB luciferase reporter, luminescence. inhibition, % at 3 µM. actives 0.21% (n = 62,000). AID 465;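 active = inhibition above the mean of all tested compounds plus 3 SD, cut at about 40% in these data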;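 note: 0% = stimulated DMSO wells and 100% = 10 µM reference inhibitor 5653914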
#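 Signal: luciferase luminescence; Material: HEK-293 cells with stable firefly luciferase reporter driven by four HIV NF-kB elements; Probe or stimulus: PMA with ionomycin; Replication: tested once; Times: 1 h compound pretreatment, then 16 h stimulation at 37 °C, 5% CO2; Benchmarks: DMSO and 10 µM reference inhibitor; Evaluation: per-plate % inhibition versus controls.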
# Jurkat tox 60K – cytotoxicity toward Jurkat cells | Jurkat E6.1 viability, ATP luminescence, 48 h | inhibition, % at 4 µM | actives 1.2% (n = 56,000) | AID 463;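 active = inhibition above the mean inhibition of all tested compounds plus 3 SD, cut at about 28% in these data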
# MMP-13 inhibitor – MMP13 (human) collagenase inhibition; inhibition, % at 4 µM; MMP-13 fTHP FRET cleavage, Mca fluorescence; P45452; AID 570; actives 0.07% (n = 65,000);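 active = inhibition above the mean of compound-free control plate wells plus 3 SD, cut at about 14% in these data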;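 note: 0% = DMSO wells and 100% = wells with reference MMP-13 inhibitor after basal subtraction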
# TNAP act DEA – activates human TNAP at intermediate phosphate acceptor concentration. 64,000 tested, under 10 active. AID 813. purified TNAP, CDP-star luminescence, 100 mM DEA, 30 min; hits give high values; scale: 0 levamisole-inhibited, 1 vehicle-only enzyme. activation factor at 20 µM. P05186;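 active = activation factor of at least 2 at 20 µM, relative to controls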
# Target sequence (P05186 whole entry, looked up): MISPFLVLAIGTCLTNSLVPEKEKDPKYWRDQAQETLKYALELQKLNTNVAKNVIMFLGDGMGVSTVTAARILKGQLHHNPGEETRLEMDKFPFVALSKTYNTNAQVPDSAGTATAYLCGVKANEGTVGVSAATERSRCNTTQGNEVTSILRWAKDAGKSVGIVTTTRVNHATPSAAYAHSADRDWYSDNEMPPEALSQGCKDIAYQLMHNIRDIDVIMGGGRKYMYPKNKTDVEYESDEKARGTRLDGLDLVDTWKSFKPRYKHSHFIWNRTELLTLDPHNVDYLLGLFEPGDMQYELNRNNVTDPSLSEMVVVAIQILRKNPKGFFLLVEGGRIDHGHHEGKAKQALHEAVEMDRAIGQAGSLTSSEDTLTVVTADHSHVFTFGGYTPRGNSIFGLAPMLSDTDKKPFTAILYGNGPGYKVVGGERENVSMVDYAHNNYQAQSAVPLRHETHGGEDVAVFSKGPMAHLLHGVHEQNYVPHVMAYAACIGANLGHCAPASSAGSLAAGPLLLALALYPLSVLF
# Candida biofilm – kills Candida albicans biofilms | inhibition, % at 6 µM | C. albicans biofilm + clotrimazole, Alamar Blue | actives 0.14% (n = 85,000);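 active = inhibition above 20%; inactive = inhibition below 20%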;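 note: preformed 24 hr biofilms exposed to compound for 48 hr; 0% = biofilm without compound and 100% = blank killed by clotrimazole plus chlorhexidine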
# An asterisk follows results filed as active; . = no result shown. The entries come from a sample that favours hits as a whole.
SMILES,HEK293 NFkB inh,Jurkat tox 60K,MMP-13 inhibitor,TNAP act DEA,Candida biofilm
Cc1noc(/C=C/c2ccco2)c1S(=O)(=O)N1CCC(C(=O)N2c3ccccc3CC2C)CC1 (centres undefined),-1.8,4.3,0.4,0.9,3.5
N=c1ccn(Cc2ccc(Cl)c(Cl)c2)cc1,12.8,29.6*,7.7,0.8,7.5
COc1ccccc1-n1cnc2cc(NCc3cccs3)ccc21,.,.,.,.,1.9
O=C(COc1ccc(Cl)cc1Cl)NC(=O)N1CCCCC1,-11.5,0.7,14.3*,0.9,9.4
O=C(c1ccc(F)cc1)C(CN1CCOCC1)c1ccccc1 (centres undefined),28.9,80.5*,7.5,0.9,9.4
COc1ccc(OC)c(C2C(C(=O)Nc3cccnc3)=C(C)NC3=C2C(=O)CCC3)c1 (centres undefined),7.3,-9.2,0.7,0.9,8.8
Cc1nn(C)cc1CNC(=O)c1cc2n(n1)C(C(F)(F)F)CC(c1cccs1)N2 (centres undefined),3.3,9.4,-3.4,0.9,3.4
CCN1C(=S)SC(=O)C1=C1C=C(C)N(Cc2ccco2)C(C)=C1,-39.8,.,18.9*,0.9,7.8
CCOC(=O)c1c(NC(C)=O)sc2c1C1CCN2CC1,.,.,.,.,6.2
Cc1onc(-c2ccccc2)c1C(=O)Nc1sc2c(c1C#N)CCC2,8.0,49.4*,-0.5,0.9,4.1
CCn1c(CSc2nc3ccccc3s2)nc2ccccc21,.,.,.,1,10.6
Cc1ccc(C2NC(=O)Cc3ccccc32)cc1 (centres undefined),.,.,.,.,5.2
Cc1cccc(OCC(=O)Nc2cc(C)on2)c1,.,.,.,.,6.8
Cn1nc(CC(=O)Nc2ccc3c(c2)OCCO3)c2ccccc2c1=O,32.3,94.7*,-4.4,0.8,.
COCC(C)NC(=O)NC1(C(F)(F)F)Oc2ccc(Cl)cc2O1 (centres undefined),19.9,.,4.8,1,3.5
COc1ccc(CC(=O)Nc2cccc(-c3nnc(-c4ccccc4)o3)c2)cc1OC,11.6,33.3*,4.0,0.9,8.4
Cc1cc(NC(=O)CSc2nc(CC(C)(C)C)nc3c2c(=O)n(C)c(=O)n3C)no1,.,.,.,.,2.1
Cc1cccc(N(CC(=O)Nc2ccc(F)cc2)S(C)(=O)=O)c1,.,.,.,.,55.1*
COc1ccc(Cc2nnc(-c3cccc(C)c3)o2)cc1OC,-0.8,8.9,-7.6,0.9,24.0*
COc1ccc(C(=O)C(CN2CCOCC2)c2ccccc2)cc1 (centres undefined),.,.,.,.,5.2
COc1cc2[nH]c(=O)n(Cc3ccc(C(=O)NC4CCCC4)cc3)c(=O)c2cc1OC,.,.,.,.,23.5*
COc1cccc(OC)c1NC(=O)Cc1nn(C)c(=O)c2ccccc12,14.4,7.0,4.5,0.9,8.8
Cc1cccc(N2CCN(c3cccc(C)c3)C2c2cccnc2)c1,7.2,93.6*,0.5,0.9,-2.3
CC(=O)Nc1ccccc1N(C)S(=O)(=O)c1ccc(C)cc1,18.2,44.9*,2.8,1,7.1
COc1ccc(CC(=O)Nc2cccc(-c3nnc(-c4cccc(C)c4)o3)c2)cc1OC,0.5,42.8*,1.5,0.9,1.6
SMILES,HEK293 NFkB inh,Jurkat tox 60K,MMP-13 inhibitor,TNAP act DEA,Candida biofilm
Cc1onc(-c2ccccc2)c1-c1n[nH]c(=S)n1-c1ccccc1,.,.,.,.,-2.9
CC1(C)CC(=O)c2cn3nc(C(F)(F)F)nc3nc2C1,.,.,.,.,0.0
COc1ccc(CCNC(=O)CSc2nnc(-c3cccc(C)c3)o2)cc1OC,14.1,1.2,3.2,0.9,2.5
CC(C)CCNC(=O)C(c1cccnc1)N(Cc1ccccc1)C(=O)Cn1nnc2ccccc21 (centres undefined),.,.,.,.,5.5
COc1ccc(CC(=O)Nc2nc(C)cs2)cc1OC,2.4,37.0*,-0.7,0.9,-0.9
CCN1CCN(C(=O)c2oc(=O)c3ccccc3c2-c2ccc(C)cc2)CC1,8.3,4.7,2.6,0.9,2.6
CCN1C(=S)SC(=O)C1=C1C=C(C)OC(C)=C1,9.1,.,6.2,0.8,-0.9
O=C(Cn1nnc(-c2ccccc2)n1)Nc1ccc2c(c1)OCO2,.,.,.,.,3.3
Cc1nn(C)c(C)c1CNC(=O)c1nn2c(c1Cl)NC(c1cccs1)CC2C(F)(F)F (centres undefined),25.2,40.6*,-5.5,0.9,.
COc1ccccc1Oc1ccc(S(=O)(=O)N2CCOCC2)cc1S(=O)(=O)N1CCOCC1,3.3,-1.9,4.2,0.9,13.0
O=C(O)CCN1C(=O)C2CCCCC2C1=O (centres undefined),.,.,.,.,37.0*
Cc1cc2nc(C)n(CCCNC(=O)Nc3ccc(F)cc3)c2cc1C,.,.,.,.,7.5
CCNc1ccc(C(=O)OCC)cc1NC(=O)c1cccc(N(C)C)c1,41.6*,.,13.3,0.9,8.7
O=C(c1ccc(Cl)cc1)N1CCCCC(Sc2nnc(-c3ccc4c(c3)OCO4)o2)C1=O (centres undefined),75.7*,2.2,0.9,0.9,4.4
Cc1ccccc1-n1ncc2c(SCC(=O)NCc3cccs3)ncnc21,10.0,39.9*,-3.9,0.8,1.3
CC1CC(C)CN(S(=O)(=O)c2ccc(F)c(C(=O)Nc3ccc(Cl)cc3F)c2)C1 (centres undefined),.,.,.,.,46.2*
CCn1c(SCc2nc3ccccc3[nH]2)nnc1-c1ccc(OC)cc1,.,.,.,.,6.3
c1ccc(/N=C2\N=C(Nc3ccccn3)c3ccccc32)nc1,-2.7,49.9*,-4.5,0.8,5.0
N=c1ccn(Cc2ccc(Cl)cc2)cc1,5.0,15.4,5.2,1,7.0
COc1ccccc1-n1cnc2cc(NCc3ccco3)ccc21,25.6,57.5*,-1.2,0.9,0.7
Cc1ccc(-n2c(SCC(N)=O)nnc2-c2ccc(S(=O)(=O)N3CCCCC3)cc2)c(C)c1,.,.,.,.,3.8
O=C(Cn1nnc(-c2ccncc2)n1)Nc1ccc2c(c1)CCC2,13.3,1.2,14.8*,0.9,.
Cc1cc2nnc(SCC(=O)NCc3ccco3)n2c2ccccc12,28.2,83.8*,-3.5,.,.
O=C(NCCN1CCOCC1)NC1(C(F)(F)F)Oc2ccc(Cl)cc2O1 (centres undefined),15.7,79.6*,1.3,0.9,.
Cc1cccc(-c2c3c(=O)n(C)c(=O)n(C)c3c3c(C)cc(C)nn23)c1,-4.0,-6.4,2.3,1,8.0
SMILES,HEK293 NFkB inh,Jurkat tox 60K,MMP-13 inhibitor,TNAP act DEA,Candida biofilm
CN1Cc2cc(C(=O)c3cc(Cl)cc(CSc4ncccn4)c3O)cnc2NC1=O,33.1,98.0*,2.9,0.8,7.9
Cc1nc2ccc(NC(=O)c3cccc(S(=O)(=O)N4CC(C)OC(C)C4)c3)cc2s1 (centres undefined),.,.,.,.,6.6
O=C(CSc1nnnn1-c1ccc2c(c1)OCO2)NCc1cccs1,10.2,-4.8,4.6,0.9,9.1
Cc1ccc(NC(=O)CSc2nnc(Cn3c(=O)sc4ccccc43)n2C)cc1Cl,0.4,5.1,5.6,0.9,11.2
COc1cc(C(=O)N2CCN(c3ccc(C)cc3C)CC2)cc(OC)c1OC,25.3,90.8*,-2.7,0.9,11.7
CC(=O)Oc1ccc(Oc2ccc(-c3noc(C)n3)cc2)cc1,-6.7,34.2*,8.4,1,5.2
CCOC(=O)c1c(C)c(C(=O)Nc2ccc3c(c2)OCCO3)c(C)n1CC,11.8,48.5*,7.0,1,5.9
Cc1ccc(C(=O)CSc2nnnn2C(C)C)c(C)c1,.,.,.,.,5.3
COC(=O)c1sc(N)c(C(=O)OC)c1COC(=O)c1c(C)noc1C,20.8,93.5*,-7.2,1,3.8
COC(=O)c1cn(NC(=O)c2cccc(F)c2)c(=O)c2ccccc12,.,.,.,.,59.7*
O=C(NC1c2ccccc2-c2ccccc21)N1CCCCC1,42.8*,4.3,-1.7,0.9,10.7

# Source: PubChem BioAssay
